Consider eight compounds from paper PMC9924077 (Cell stem cell, 2022).

Series [1] relates to hiPSC-derived cardiomyocytes. The following applies: tested at concentrations exceeding 100 times the free Cmax; cited from earlier work.
The next series deals with hiPSC-CMs. Type of series: cell-based, human. The following applies: for apparent risk in this study compared with actual clinical practice: hiPSC-CMs, Torsadogenic safety margin.
For series [2] the following is noted: risk of TdP arrhythmia at clinical exposures; cited from earlier work.
A further series relates to DCM and HCM hiPSC-CMs. The series is classed as cell-based, human. The following applies: for asystole safety margin versus isogenic control: DCM RBM20 p.R634Q and PLN p.R14del, HCM MYBPC3 p.R943X and TPM1 p.K37E versus isogenic control hiPSC-CMs; for Torsadogenic safety margin in DCM and HCM hiPSC-CMs versus isogenic control: DCM and HCM lines versus HD.15S1 isogenic control. A digest of the protocol: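 Cells were HCM (TPM1, MYBPC3) and DCM (TNNT2, RBM20, PLN) hiPSC-CMs made by Cas9/ssODN knock-in and Sanger-verified, plus isogenic control. They were plated at 25,000/well for ≥4 days, dye-loaded with VF2.1.Cl/Hoechst for 50 min at 37°C, exposed to drug for 15 min at 37°C, and imaged at 33 Hz for 10 s. Design: 8 doses, 3 differentiation batches × 3 technical repeats. CNN arrhythmic/asystolic probability was fitted by binomial glm against log dose, with EC50 and 95% CI.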

Setting [3] is: healthy donor hiPSC-CMs, 8 concentrations.

With `CC(C)COCC(CN(Cc1ccccc1)c1ccccc1)N1CCCC1` (stereo not drawn) [bepridil, Bepridil], in series [1], the “response in hiPSC-derived cardiomyocytes in previous studies” value is given as “non-arrhythmic responses”. In addition, the “apparent risk in this study compared with actual clinical practice” value in the series with hiPSC-CMs was “appeared less”. Further, the “CiPA TdP risk classification” value in series [2] was “high-risk”.

Turning to `CN(CCOc1ccc(NS(C)(=O)=O)cc1)CCc1ccc(NS(C)(=O)=O)cc1` [dofetilide, Dofetilide], in the series with DCM and HCM hiPSC-CMs, the “asystole safety margin versus isogenic control” value is “heightened propensity to cause asystole”.

Regarding `O=C(CCCN1CC=C(n2c(=O)[nH]c3ccccc32)CC1)c1ccc(F)cc1` [droperidol, Droperidol], the “apparent risk in this study compared with actual clinical practice” value in the series with hiPSC-CMs is “riskier”. In the series on DCM and HCM hiPSC-CMs, the “asystole safety margin versus isogenic control” value was “heightened propensity to cause asystole”; the “Torsadogenic safety margin in DCM and HCM hiPSC-CMs versus isogenic control” value is on record as “trended towards increased risk”. The “CiPA TdP risk classification” value in series [2] is listed as “intermediate risk”.

`CCCCCCCN(CC)CCCC(O)c1ccc(NS(C)(=O)=O)cc1` (stereo not drawn) [ibutilide, Ibutilide]: the “arrhythmia probability (CNN) versus dose” value in the series with hiPSC-CMs (setting [3]) is “continuous, dose-dependent increase in arrhythmia probability”. Besides, in the series on DCM and HCM hiPSC-CMs, the “asystole safety margin versus isogenic control” value was “heightened propensity to cause asystole”; the “Torsadogenic safety margin in DCM and HCM hiPSC-CMs versus isogenic control” value was “trended towards increased risk”. In addition, in series [2], the “CiPA TdP risk classification” value is on record as “high”.

Turning to `Cc1cccc(C)c1OCC(C)N` (stereo not drawn) [mexiletine, Mexiletine], the “apparent risk in this study compared with actual clinical practice” value with hiPSC-CMs is recorded as “riskier”. Moreover, the “CiPA TdP risk classification” value in series [2] was “low-no risk”.

For `COC(=O)C1=C(C)NC(C)=C(C(=O)OC)C1c1ccccc1[N+](=O)[O-]` [nifedipine, Nifedipine], in the series with hiPSC-CMs (setting [3]), the “asystole (probability of asystole class, CNN) versus dose” value is given as “dose-dependent induction of asystole”.

For `Cc1nccn1CC1CCc2c(c3ccccc3n2C)C1=O` (stereo not drawn) [ondansetron, Ondansetron], the “CiPA TdP risk classification” value in series [2] is “intermediate”.

Consider `COc1ccccc1OCC(O)CN1CCN(CC(=O)Nc2c(C)cccc2C)CC1` (stereo not drawn) [ranolazine, Ranolazine], for which, in the series with hiPSC-CMs, the “apparent risk in this study compared with actual clinical practice” value is given as “riskier”. The “CiPA TdP risk classification” value in series [2] is “low-no risk”.
